ChEMBL document CHEMBL5055635, “High-Throughput Crystallography Reveals Boron-Containing Inhibitors of a Penicillin-Binding Protein with Di- and Tricovalent Binding Modes” (J Med Chem, 2021)
Active and inactive are the calls of the source. The rule behind the calls is not given here.

What was measured:
[1] = system: Pseudomonas aeruginosa; test: Inhibition of Pseudomonas aeruginosa PBP3 using bocillin FL as a fluorogenic substrate assessed as residual activity at 1 mM preincubated for 1 hr followed by substrate addition measured after 30 mins by fluorescence anisotropy assay relative to control
Method in brief: (§1)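 Purified PBP (60 nM) preincubated with compound for 1 h at 30 °C in 100 mM sodium phosphate pH 7 with 0.01% Triton. BOCILLIN FL (30 nM) was then added, and fluorescence anisotropy was read after 30 min. Residual activity is the percentage of the uninhibited control. Run in triplicate.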

[2] = system: Pseudomonas aeruginosa; test: Inhibition of Pseudomonas aeruginosa PBP3 using bocillin FL as a fluorogenic substrate assessed as residual activity at 100 uM preincubated for 1 hr followed by substrate addition measured after 30 mins by fluorescence anisotropy assay relative to control; method in brief: as §1
[3] = system: Pseudomonas aeruginosa; test: Inhibition of Pseudomonas aeruginosa PBP3 using (2-((benzoyl-D-alanyl)thio)acetic acid) as a substrate assessed as residual activity by measuring substrate turnover at 100 uM incubated for 1 hr followed by substrate addition by absorbance based assay relative to control
Method in brief: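 PaPBP3 (400 nM; 200 nM final) incubated with compound for 1 h at 30 °C in 100 mM sodium phosphate pH 7 with 0.01% Triton. S2d and DTNB (1 mM each, final) were then added, and A412 was followed at 30 °C. Initial rates were corrected for non-enzymatic hydrolysis, measured with 1 mM aztreonam. Residual activity is the percentage of the untreated control. Three technical replicates, standard error.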

[4] = system: Escherichia coli; test: Antimicrobial activity against Escherichia coli […] assessed as bacterial growth inhibition incubated for 18 hrs by CLSI protocol based broth microdilution method; assay type: functional
[5] = system: Pseudomonas aeruginosa; test: Antimicrobial activity against Pseudomonas aeruginosa PAO1 assessed as bacterial growth inhibition incubated for 18 hrs by CLSI protocol based broth microdilution method; assay type: functional
[6] = system: Pseudomonas aeruginosa; test: Antimicrobial activity against permeabilized Pseudomonas aeruginosa assessed as bacterial growth inhibition incubated for 18 hrs by CLSI protocol based broth microdilution method; assay type: functional; details: dose 150 µM
[7] = system: Haemophilus influenzae; test: Antimicrobial activity against Haemophilus influenzae ATCC 49766 assessed as bacterial growth inhibition incubated for 18 hrs by CLSI protocol based broth microdilution method; assay type: functional
[8] = system: Pseudomonas aeruginosa; test: Reversible inhibition of Pseudomonas aeruginosa PBP3 using nitrocefin as substrate assessed as increase in irreversibly bound ceftazidime IC50 by two-fold dilution assay; details: dose 150.0 µM
[9] = system: Haemophilus influenzae; test: Inhibition of Haemophilus influenzae PBP3 assessed as residual activity at 1 mM preincubated for 1 hr followed by substrate addition measured after 30 mins by fluorescence anisotropy assay relative to control; method in brief: as §1
[10] = system: Acinetobacter baumannii; test: Inhibition of Acinetobacter baumannii PBP3 assessed as residual activity at 1 mM preincubated for 1 hr followed by substrate addition measured after 30 mins by fluorescence anisotropy assay relative to control; method in brief: as §1
[11] = system: Escherichia coli; test: Inhibition of Escherichia coli PBP3 assessed as residual activity at 1 mM preincubated for 1 hr followed by substrate addition measured after 30 mins by fluorescence anisotropy assay relative to control; method in brief: as §1
[12] = system: Neisseria gonorrhoeae; test: Inhibition of Neisseria gonorrhoeae PBP2 assessed as residual activity at 1 mM preincubated for 1 hr followed by substrate addition measured after 30 mins by fluorescence anisotropy assay relative to control; method in brief: as §1
[13] = system: Acinetobacter baumannii; test: Antimicrobial activity against Acinetobacter baumannii ATCC 19606 assessed as bacterial growth inhibition incubated for 18 hrs by CLSI protocol based broth microdilution method; assay type: functional; details: ATCC 19606 = CIP 70.34 = JCM 6841
[14] = system: Neisseria gonorrhoeae; test: Antimicrobial activity against Neisseria gonorrhoeae ATCC 49226 assessed as bacterial growth inhibition incubated for 18 hrs by CLSI protocol based broth microdilution method; assay type: functional
[15] = system: Pseudomonas aeruginosa; test: Inhibition of Pseudomonas aeruginosa PBP3 at 1 mM using bocillin FL as a fluorogenic substrate preincubated for 0 to 60 mins followed by substrate addition measured after 30 mins by fluorescence anisotropy assay; details: time 0-60 min
Method in brief: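 PaPBP3 preincubated with compound for 0, 30 or 60 min before BOCILLIN FL was added to start the reaction. Otherwise the standard FA competition format: 60 nM protein, 30 nM BOCILLIN FL, pH 7 sodium phosphate with 0.01% Triton, 30 °C.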

[16] = system: Escherichia coli; test: Synergistic antimicrobial activity against Escherichia coli […] assessed as bacterial growth inhibition in presence of piperacillin incubated for 18 hrs by checkerboard titration method; assay type: functional, organism-based
[17] = system: Pseudomonas aeruginosa; test: Synergistic antimicrobial activity against Pseudomonas aeruginosa PAO1 assessed as bacterial growth inhibition in presence of piperacillin incubated for 18 hrs by checkerboard titration method; assay type: functional, organism-based

Row | SMILES | Activity [1] [%] | MIC [4] [µg/mL] | MIC [5] [µg/mL] | MIC [6] [µg/mL] | further results
1 | OB(O)c1cccc(-c2nnn[nH]2)c1 | 82 | – | – | – | –
2 | COC(=O)[C@H](NC(=O)c1ccc2c(c1)B(O)OC2)c1ccccc1 | – | > 64 | > 64 | > 64 | Activity [2]: > 90%; Activity [3]: > 90%
3 | O=C1CN(C(=O)CNC(=O)c2ccc3c(c2)B(O)OC3)CCN1 | > 90 | – | – | – | –
4 | CN1CCN(C(=O)CNC(=O)c2ccc3c(c2)B(O)OC3CC(=O)O)CC1=O (stereo unspecified) | – | > 64 | > 64 | > 64 | –
5 | CN1CCN(C(=O)CNC(=O)c2ccc3c(c2)B(O)OC3)CC1=O | > 90 | – | – | – | –
6 | O=C(c1ccc2c(c1)B(O)OC2)N(Cc1ccccc1)Cc1ccccc1 | – | > 64 | > 64 | > 64 | Activity [2]: 87%
7 | NC(=O)[C@H](NC(=O)c1ccc2c(c1)B(O)OC2CC(=O)O)c1ccccc1 (stereo partly specified) | – | > 64 | > 64 | > 64 | MIC [7]: > 64 µg/mL; inhibition [8]: inactive; Activity [9]: 32%; Activity [10]: 73%; Activity [11]: > 90%; Activity [12]: > 90%; MIC [13]: > 64 µg/mL; MIC [14]: > 64 µg/mL; inhibition [15]: inactive; Activity [16]: inactive; Activity [17]: inactive
8 | O=C(O)C[C@@H]1OB(O)c2ccc(OCc3ccccc3)cc21 | 20 | – | – | – | –
9 | CN1CCN(C(=O)[C@@H](Cc2ccccc2)NC(=O)c2ccc3c(c2)B(O)OC3)CC1=O | > 90 | – | – | – | –
